Laboratory results: ChEMBL document CHEMBL4052722, “Virtual screening, synthesis and biological evaluation of DNA intercalating antiviral agents” (Bioorg Med Chem Lett, 2017)

System: Vesicular stomatitis virus
Assay: Antiviral activity against Vesicular stomatitis virus at 0.2 to 620 uM after 24 hrs post infection relative to control
Type: functional
Settings: not given

Structure (SMILES) | Activity [%]
O=C(Cn1c2ccccc2c2nc3ccccc3nc21)OCCN1CCCCC1 | 50

System: not listed separately
Assay: Cytotoxicity against African green monkey CV1 cells assessed as reduction in cell viability preincubated for 4 hrs measured after 24 hrs by MTT assay relative to control
Type: cell-based, CV-1
Settings: chlorocebus aethiops
Procedure, shortened: (§1)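 CV-1 cells were exposed to test samples at 0.1, 10 and 100 μM. Viability was read by MTT assay.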

Structure (SMILES) | CC50 at 24 h [µM]
COC(=O)CN(C)CCCN1C(=O)c2cccc3cccc(c23)C1=O | > 100
CCCCN(CCO)CCN1C(=O)c2cccc3cccc(c23)C1=O | > 100
CCN(CC)CCCC(C)N1C(=O)c2cccc3cccc(c23)C1=O (stereo not given) | 50
O=C(CCCn1c2ccccc2c2nc3ccccc3nc21)NCCN1CCOCC1 | > 100
COC(=O)CN1CCN(CCN2C(=O)c3cccc4cccc(c34)C2=O)CC1 | > 100
CN(CCO)CCN1C(=O)c2cccc3cccc(c23)C1=O | > 100
CN1CCN(CC(=O)NN2C(=O)c3cccc4cccc(c34)C2=O)CC1 | 100
CN(C)CCCNC(=O)CCCn1c2ccccc2c2nc3ccccc3nc21 | > 100
O=C(CN1CCCCCC1)NN1C(=O)c2cccc3cccc(c23)C1=O | > 100
CN(C)CCNC(=O)CCCn1c2ccccc2c2nc3ccccc3nc21 | 100
Cc1ccc2c(c1)c1nc3ccccc3nc1n2CCN1CCN(C)CC1 | 100
CCN(CC)CCNC(=O)CCCn1c2ccccc2c2nc3ccccc3nc21 | 100
O=C(CCCn1c2ccccc2c2nc3ccccc3nc21)NCCCN1CCOCC1 | > 100
CC1CCN(CC(=O)NN2C(=O)c3cccc4cccc(c34)C2=O)CC1 | > 100
CCN(CCO)CCN1C(=O)c2cccc3cccc(c23)C1=O | 100
CC(O)N(C)CCn1c2ccccc2c2nc3ccccc3nc21 (stereo not given) | 100
CN1CCN(CCN2C(=O)c3cccc4cccc(c34)C2=O)CC1 | 100
O=C(CCCn1c2ccccc2c2nc3ccccc3nc21)NCCN1CCCCC1 | 100
O=C(Cn1c2ccccc2c2nc3ccccc3nc21)OCCN1CCCCC1 | > 100
CCN(CC)CCn1c2ccc(OC)cc2c2nc3ccccc3nc21 | 100
O=C(CN1CCCC1)NN1C(=O)c2cccc3cccc(c23)C1=O | > 100

System: not listed separately
Assay: Cytotoxicity against African green monkey CV1 cells assessed as cell viability at 0.1 to 100 uM preincubated for 4 hrs measured after 24 hrs by MTT assay relative to control
Type: cell-based, CV-1
Settings: chlorocebus aethiops, read-out: Activity
Procedure, shortened: as §1

Structure (SMILES) | viability at 24 h, up to 100 µM [%]
COC(=O)CN(C)CCCN1C(=O)c2cccc3cccc(c23)C1=O | 90
CCCCN(CCO)CCN1C(=O)c2cccc3cccc(c23)C1=O | 70
CCN(CC)CCCC(C)N1C(=O)c2cccc3cccc(c23)C1=O (stereo not given) | 86
O=C(CCCn1c2ccccc2c2nc3ccccc3nc21)NCCN1CCOCC1 | 95
COC(=O)CN1CCN(CCN2C(=O)c3cccc4cccc(c34)C2=O)CC1 | 78
CN(CCO)CCN1C(=O)c2cccc3cccc(c23)C1=O | 88
CN1CCN(CC(=O)NN2C(=O)c3cccc4cccc(c34)C2=O)CC1 | 84
CN(C)CCCNC(=O)CCCn1c2ccccc2c2nc3ccccc3nc21 | 96
O=C(CN1CCCCCC1)NN1C(=O)c2cccc3cccc(c23)C1=O | 97
CN(C)CCNC(=O)CCCn1c2ccccc2c2nc3ccccc3nc21 | 93
Cc1ccc2c(c1)c1nc3ccccc3nc1n2CCN1CCN(C)CC1 | 87
CCN(CC)CCNC(=O)CCCn1c2ccccc2c2nc3ccccc3nc21 | 88
O=C(CCCn1c2ccccc2c2nc3ccccc3nc21)NCCCN1CCOCC1 | 85
CC1CCN(CC(=O)NN2C(=O)c3cccc4cccc(c34)C2=O)CC1 | 104
CCN(CCO)CCN1C(=O)c2cccc3cccc(c23)C1=O | 79
CC(O)N(C)CCn1c2ccccc2c2nc3ccccc3nc21 (stereo not given) | 78
CN1CCN(CCN2C(=O)c3cccc4cccc(c34)C2=O)CC1 | 65
O=C(CCCn1c2ccccc2c2nc3ccccc3nc21)NCCN1CCCCC1 | 93
O=C(Cn1c2ccccc2c2nc3ccccc3nc21)OCCN1CCCCC1 | 102
CCN(CC)CCn1c2ccc(OC)cc2c2nc3ccccc3nc21 | 60
O=C(CN1CCCC1)NN1C(=O)c2cccc3cccc(c23)C1=O | 99

Species: Bos taurus
Assay: Displacement of ethidium bromide from calf thymus DNA by fluorescence binding assay
Settings: not given

Structure (SMILES) | log Ka
CCN(CC)CCCC(C)N1C(=O)c2cccc3cccc(c23)C1=O (stereo not given) | 5.5
O=C(CCCn1c2ccccc2c2nc3ccccc3nc21)NCCN1CCOCC1 | 4.91
CN1CCN(CC(=O)NN2C(=O)c3cccc4cccc(c34)C2=O)CC1 | 5.43
CN(C)CCCNC(=O)CCCn1c2ccccc2c2nc3ccccc3nc21 | 5.09
O=C(CN1CCCCCC1)NN1C(=O)c2cccc3cccc(c23)C1=O | 5.53
CN(C)CCNC(=O)CCCn1c2ccccc2c2nc3ccccc3nc21 | 5.01
CCN(CC)CCNC(=O)CCCn1c2ccccc2c2nc3ccccc3nc21 | 5.25
O=C(CCCn1c2ccccc2c2nc3ccccc3nc21)NCCCN1CCOCC1 | 5.11
CC1CCN(CC(=O)NN2C(=O)c3cccc4cccc(c34)C2=O)CC1 | 5.73
O=C(CCCn1c2ccccc2c2nc3ccccc3nc21)NCCN1CCCCC1 | 4.98
O=C(Cn1c2ccccc2c2nc3ccccc3nc21)OCCN1CCCCC1 | 5.39
O=C(CN1CCCC1)NN1C(=O)c2cccc3cccc(c23)C1=O | 5.41
